Activity calls are given as the source filed them. The rule behind the calls is not given here.
Experiments:
[1] = Antiproliferative activity against Hs683 cells after 72 hrs by MTT assay; type: functional, cell-based, Homo sapiens, Hs 683
In short: (§1)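 Cells cultured with each compound for three days; growth then read by the MTT colorimetric assay and reported as IC50 (µM).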

[2] = Antiproliferative activity against U373MG cells after 72 hrs by MTT assay; type: functional, cell-based, Homo sapiens, U-373MG ATCC; in short: as §1
HCT-15 = test: Antiproliferative activity against HCT15 cells after 72 hrs by MTT assay; type: functional, cell-based, Homo sapiens; in short: as §1
LoVo = test: Antiproliferative activity against LoVo cells after 72 hrs by MTT assay; type: functional, cell-based, Homo sapiens; in short: as §1
A549 = test: Antiproliferative activity against A549 cells after 72 hrs by MTT assay; type: functional, cell-based, Homo sapiens; in short: as §1
MCF7 = test: Antiproliferative activity against MCF7 cells after 72 hrs by MTT assay; type: functional, cell-based, Homo sapiens; conditions: Homo sapiens, MCF7, 72 h; in short: as §1
[3] = Toxicity in ip dosed B6D2F1 mouse; type: organism-based; conditions: in vivo
In short: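 Acute MTD was set by a single i.p. dose to groups of three healthy female B6D2F1 mice, at 2.5, 5, 10, 20, 40, 80 and 160 mg/kg. The MTD is the dose just below the lowest dose that killed at least one mouse.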

L1210 [4] = test: Antitumor activity in L1210 cells xenografted B6D2F1 mouse at 10 mg/kg, ip relative to control; type: functional; conditions: route intraperitoneal
In short: (§2)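 Mice grafted with L1210 leukaemia cells on day 0, then dosed i.p. four times weekly on days 1-4 and 8-11. Five mice per group. Outcome is %T/C, the median survival of treated over control. Kruskal-Wallis test followed by Dunn comparisons against control.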

L1210 [5] = test: Antitumor activity in L1210 cells xenografted B6D2F1 mouse at 20 mg/kg, ip relative to control; type: functional; conditions: route intraperitoneal; in short: as §2
L1210 [6] = test: Antitumor activity in L1210 cells xenografted B6D2F1 mouse at 40 mg/kg, ip relative to control; type: functional; conditions: route intraperitoneal; in short: as §2
L1210 [7] = test: Antitumor activity in L1210 cells xenografted B6D2F1 mouse at 80 mg/kg, ip relative to control; type: functional; conditions: route intraperitoneal; in short: as §2
L1210 [8] = test: Antitumor activity in L1210 cells xenografted B6D2F1 mouse at 120 mg/kg, ip relative to control; type: functional; conditions: route intraperitoneal; in short: as §2
Mus musculus [9] = test: Toxicity in B6D2F1 mouse at 120 mg/kg, ip; type: organism-based; design: dose 120 mg/kg, route intraperitoneal; conditions: in vivo
In short: (§3)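 Healthy female B6D2F1 mice, 10 per group, dosed i.p. in DMSO/saline (5:95 v/v) three times weekly for five weeks at two levels set relative to MTD; sacrificed 3 days after final dose; platelet, RBC and WBC counted by Coulter counter.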

Mus musculus [10] = test: Hematotoxicity in ip dosed B6D2F1 mouse assessed as decrease in platelet count; type: organism-based; conditions: in vivo
In short: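 Healthy female B6D2F1 mice, 10 per group, dosed i.p. three times weekly for five weeks at two dose levels set relative to MTD. Vehicle DMSO/saline 5:95 v/v. Killed 3 days after the last dose; blood platelet, RBC and WBC counts taken with a Coulter counter.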

Mus musculus [11] = test: Hematotoxicity in B6D2F1 mouse assessed as platelet count at 10 mg/kg, po; type: organism-based; design: dose 10 mg/kg, route oral; conditions: in vivo
Mus musculus [12] = test: Hematotoxicity in B6D2F1 mouse assessed as RBC count at 2.5 mg/kg, po; type: organism-based; design: dose 2.5 mg/kg, route oral; conditions: in vivo
Mus musculus [13] = test: Hematotoxicity in B6D2F1 mouse assessed as RBC count at 5 mg/kg, po; type: organism-based; design: dose 5 mg/kg, route oral; conditions: in vivo
L1210 [14] = test: Antitumor activity in L1210 cells xenografted B6D2F1 mouse at 5 mg/kg, ip relative to control; type: functional; conditions: route intraperitoneal; in short: as §2
Mus musculus [15] = test: Hematotoxicity in B6D2F1 mouse assessed as platelet count at 2.5 mg/kg, iv; type: organism-based; design: dose 2.5 mg/kg, route intravenous; conditions: in vivo
Mus musculus [16] = test: Hematotoxicity in B6D2F1 mouse assessed as platelet count at 5 mg/kg, iv; type: organism-based; design: dose 5 mg/kg, route intravenous; conditions: in vivo
Mus musculus [17] = test: Hematotoxicity in B6D2F1 mouse assessed as RBC count at 2.5 mg/kg, iv; type: organism-based; design: dose 2.5 mg/kg, route intravenous; conditions: in vivo
Mus musculus [18] = test: Hematotoxicity in B6D2F1 mouse assessed as RBC count at 5 mg/kg, iv; type: organism-based; design: dose 5 mg/kg, route intravenous; conditions: in vivo
Mus musculus [19] = test: Hematotoxicity in B6D2F1 mouse assessed as WBC count at 2.5 mg/kg, iv; type: organism-based; design: dose 2.5 mg/kg, route intravenous; conditions: in vivo
Mus musculus [20] = test: Hematotoxicity in B6D2F1 mouse assessed as WBC count at 5 mg/kg, iv; type: organism-based; design: dose 5 mg/kg, route intravenous; conditions: in vivo
Mus musculus [21] = test: Hematotoxicity in B6D2F1 mouse assessed as platelet count at 2.5 mg/kg, po; type: organism-based; design: dose 2.5 mg/kg, route oral; conditions: in vivo
Mus musculus [22] = test: Hematotoxicity in B6D2F1 mouse assessed as platelet count at 5 mg/kg, po; type: organism-based; design: dose 5 mg/kg, route oral; conditions: in vivo
Mus musculus [23] = test: Hematotoxicity in B6D2F1 mouse assessed as RBC count at 10 mg/kg, po; type: organism-based; design: dose 10 mg/kg, route oral; conditions: in vivo
Mus musculus [24] = test: Hematotoxicity in B6D2F1 mouse assessed as WBC count at 2.5 mg/kg, po; type: organism-based; design: dose 2.5 mg/kg, route oral; conditions: in vivo
Mus musculus [25] = test: Hematotoxicity in B6D2F1 mouse assessed as WBC count at 5 mg/kg, po; type: organism-based; design: dose 5 mg/kg, route oral; conditions: in vivo
Mus musculus [26] = test: Hematotoxicity in B6D2F1 mouse assessed as WBC count at 10 mg/kg, po; type: organism-based; design: dose 10 mg/kg, route oral; conditions: in vivo
Mus musculus [27] = test: Toxicity in B6D2F1 mouse at 40 mg/kg, ip; type: organism-based; design: dose 40 mg/kg, route intraperitoneal; conditions: in vivo
Mus musculus [28] = test: Toxicity in B6D2F1 mouse at 80 mg/kg, ip; type: organism-based; design: dose 80 mg/kg, route intraperitoneal; conditions: in vivo; in short: as §3
Homo sapiens = species: Homo sapiens; test: Inhibition of human topoisomerase 2 at 50 uM by plasmid linearization assay
Mus musculus [29] = test: Hematotoxicity in B6D2F1 mouse assessed as platelet count at 20 mg/kg, po; type: organism-based; design: dose 20 mg/kg, route oral; conditions: in vivo
L1210 [30] = test: Antitumor activity in L1210 cells xenografted B6D2F1 mouse at 2.5 mg/kg, ip relative to control; type: functional; conditions: route intraperitoneal; in short: as §2
Mus musculus [31] = test: Hematotoxicity in B6D2F1 mouse assessed as platelet count at 10 mg/kg, iv; type: organism-based; design: dose 10 mg/kg, route intravenous; conditions: in vivo
Mus musculus [32] = test: Hematotoxicity in B6D2F1 mouse assessed as WBC count at 10 mg/kg, iv; type: organism-based; design: dose 10 mg/kg, route intravenous; conditions: in vivo
Mus musculus [33] = test: Hematotoxicity in B6D2F1 mouse assessed as RBC count at 10 mg/kg, iv; type: organism-based; design: dose 10 mg/kg; conditions: in vivo
Mus musculus [34] = test: Hematotoxicity in B6D2F1 mouse assessed as RBC count at 20 mg/kg, po; type: organism-based; design: dose 20 mg/kg, route oral; conditions: in vivo
Mus musculus [35] = test: Hematotoxicity in B6D2F1 mouse assessed as WBC count at 20 mg/kg, po; type: organism-based; design: dose 20 mg/kg, route oral; conditions: in vivo
[36] = Antitumor activity against mouse MXT-HI cells xenografted in B6D2F1 mouse at 20 mg/kg, ip relative to control; type: functional; conditions: route intraperitoneal
In short: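 MXT-HI mammary adenocarcinoma grafted s.c. onto female B6D2F1 mice. Dosing i.p., five injections weekly for three weeks from day 14 post-graft. Nine mice per group. Tumour surface area measured, and survival expressed as %T/C, the ratio of treated to control median survival time.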

Row | Structure (SMILES) | IC50 ([1]; Homo sapiens, Hs 683, 72 h) [µM] | IC50 ([2]; Homo sapiens, U373 MG, 72 h) [µM] | IC50 (HCT-15; Homo sapiens, HCT-15, 72 h) [µM] | IC50 (LoVo; Homo sapiens, LoVo, 72 h) [µM] | IC50 (A549; Homo sapiens, A549, 72 h) [µM] | IC50 (MCF7) [µM] | MTD [3] [mg/kg] | Activity (L1210 [4]) [%] | Activity (L1210 [5]) [%] | Activity (L1210 [6]) [%] | Activity (L1210 [7]) [%] | Activity (Mus musculus [11]) | Activity (Mus musculus [13]) | Activity (L1210 [14]) [%] | Activity (Mus musculus [16]) | Activity (Mus musculus [18]) | Activity (Mus musculus [20]) | Activity (Mus musculus [22]) | Activity (Mus musculus [23]) | Activity (Mus musculus [25]) | also measured
1 | CN(C)CCN1C(=O)c2cccc3cc(/N=C\c4ccc5c(c4)OCO5)cc(c23)C1=O | > 10 | > 10 | 9 | 8.3 | > 10 | > 10 | 80 | 115 | 150 | 165 | 288 |  |  |  |  |  |  |  |  |  | Activity (L1210 [8]): 41%; Activity (Mus musculus [9]): Toxic; Activity (Mus musculus [10]): Toxic
2 | CC(=O)Nc1cc2c3c(cccc3c1)C(=O)N(CCN(C)C)C2=O | > 10 | 9 | 7.8 | > 10 | > 10 | > 10 | 40 | 149 | >300 | 48 | 47 | 922 10^3 /uL | 10.25 10^6 /uL | 111 | 351 10^3 /uL | 9.59 10^6 /uL | 2.5 10^3 /uL | 968 10^3 /uL | 9.64 10^6 /uL | 2.74 10^3 /uL | Activity (Mus musculus [12]): 10.01 10^6 /uL; Activity (Mus musculus [15]): 470 10^3 /uL; Activity (Mus musculus [17]): 9.74 10^6 /uL; Activity (Mus musculus [19]): 3.97 10^3 /uL; Activity (Mus musculus [21]): 961 10^3 /uL; Activity (Mus musculus [24]): 2.66 10^3 /uL; Activity (Mus musculus [26]): 2.66 10^3 /uL; Activity (Mus musculus [27]): Toxic; Activity (Mus musculus [28]): Toxic; Activity (Homo sapiens): Active
3 | CN(C)CCN1C(=O)c2cccc3cc(N)cc(c23)C1=O [AMONAFIDE] |  |  |  |  |  | 5.8 | 40 | 122 | 121 | 49 |  | 916 10^3 /uL | 9.82 10^6 /uL | 140 | 461 10^3 /uL | 8.59 10^6 /uL | 3.33 10^3 /uL | 892 10^3 /uL | 10.05 10^6 /uL | 3.26 10^3 /uL | Activity (Mus musculus [29]): 806 10^3 /uL; IC50 ([1]; hs 683): 3.9 µM; IC50 ([2]; u-373mg atcc): 3.5 µM; IC50 (HCT-15; hct-15): 5.2 µM; IC50 (LoVo; lovo): 2.7 µM; IC50 (A549; a549): 3.8 µM; Activity (L1210 [30]): 109%; Activity (Mus musculus [31]): 390 10^3 /uL; Activity (Mus musculus [32]): 3.07 10^3 /uL; Activity (Mus musculus [33]): 9.54 10^6 /uL; Activity (Mus musculus [34]): 9.54 10^6 /uL; Activity (Mus musculus [26]): 3.06 10^3 /uL; Activity (Mus musculus [35]): 2.93 10^3 /uL; Activity [36]: 143%; Activity (Mus musculus [27]): Toxic
